Results on 1 molecule are retold here after ChEMBL document CHEMBL4610063, “Mangiferin: A promising natural xanthone from Mangifera indica for the control of acyclovir - resistant herpes simplex virus 1 infection” (Bioorg Med Chem, 2020).

For assay [1], the system named is Human alphaherpesvirus 1. Kind of assay: Antiviral activity against ACV-sensitive Herpes simplex virus 1 KOS infected in African green monkey Vero cells assessed as inhibition of viral infection measured after 72 hrs by crystal violet staining based plaque reduction assay. The class given is functional, organism-based. As to conditions: Human alphaherpesvirus 1, strain KOS. The essentials: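 Plaque reduction in Vero cells. Mangiferin at 3.12, 6.25, 12.5 or 25 μg/mL is added at infection (0 h) with HSV-1 (10^5 PFU/mL). Agarose overlay with 25 mM MgCl2, 72 h at 37 °C/5% CO2, 20% formaldehyde fix, 0.5% crystal violet stain. %VI is taken against virus control. IC50 comes from linear regression of inhibition curves. Triplicate independent experiments.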

In assay [2] the test system is Human alphaherpesvirus 1. Nature of the assay: Antiviral activity against ACV-resistant Herpes simplex virus 1 AR-29 infected in African green monkey Vero cells assessed as inhibition of viral adsorption at 12.5 ug/mL preincubated for 30 mins and measured after 1 hr by plaque reduction assay relative to control. The following applies: Human alphaherpesvirus 1, AR-29, Vero. The class given is functional. The essentials:
(§1)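 Vero cells pre-chilled 30 min at 4 °C, then given mangiferin (3.12–25 μg/mL) together with HSV-1 AR-29 (10^5 PFU/mL) for 1 h adsorption at 4 °C. Plaque reduction assay follows: nutrient agarose overlay with 25 mM MgCl2, 72 h at 37 °C/5% CO2, formaldehyde fixation, crystal violet stain. %VI = [1 − PFU treated/PFU virus control] × 100.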
(Plaques are areas of infected cells; plaque reduction assays count them against a control.)

Assay [3] has as its system Human alphaherpesvirus 1. Kind of assay: Antiviral activity against ACV-resistant Herpes simplex virus 1 AR-29 infected in African green monkey Vero cells assessed as inhibition of viral adsorption at 25 ug/mL preincubated for 30 mins and measured after 1 hr by plaque reduction assay relative to control. The assay is classed as functional. The following applies: Human alphaherpesvirus 1, AR-29, Vero. The essentials:
as §1

Assay [4] has as its system Human alphaherpesvirus 1. Nature of the assay: Antiviral activity against ACV-sensitive Herpes simplex virus 1 KOS infected in female Balb/c mouse assessed as change in dermis thickness at 0.7% w/w applied topically 5 times a day at 3 hrs interval for 10 days measured on day 10 post infection by H and E staining based histological analysis. The following applies: strain KOS.

Molecules are shown by their SMILES. In brackets after ≈: the same amount, converted by molar mass. Activity calls are given as the source filed them. The rule behind the calls is not given here.

In the case of `O=c1c2cc(O)c(O)cc2oc2cc(O)c([C@@H]3O[C@H](CO)[C@@H](O)[C@H](O)[C@H]3O)c(O)c12` [MANGIFERIN], the IC50 (as a rule, the concentration needed to halve the response being measured) in assay [1] was found to be 3.5 µg/mL (≈ 8.29 µM). Further, the inhibition (usually the share of the control response that was lost under treatment) at 12.5 µg/mL in assay [2] was 71.3%. For the same molecule, in assay [3], the inhibition at 25 µg/mL amounted to 74%. For the same molecule, the result in assay [4] was inactive.
